Data published in ChEMBL document CHEMBL4393661, “PRODRUGS FOR NITROREDUCTASE BASED CANCER THERAPY- 2: Novel amide/Ntr combinations targeting PC3 cancer cells” (Eur J Med Chem, 2019).

How the values were obtained:
Putative nitroreductase [1] = biological target: T1, Putative nitroreductase (Staphylococcus saprophyticus subsp. saprophyticus (strain ATCC 15305 / DSM20229 / NCIMB 8711 / NCTC 7292 / S-41), UniProt Q4A0P1); assay: Prodrug conversion assessed Staphylococcus saprophyticus nitroreductase expressed in Escherichia coli-mediated PP (4-(hydroxyamino)phenyl)(piperidin-1-yl)methanone metabolite formation by measuring retention time in presence of FDH cofactor regeneration system at 100 uM by HPLC analysis; format: ADME
T1 sequence (Q4A0P1 whole entry): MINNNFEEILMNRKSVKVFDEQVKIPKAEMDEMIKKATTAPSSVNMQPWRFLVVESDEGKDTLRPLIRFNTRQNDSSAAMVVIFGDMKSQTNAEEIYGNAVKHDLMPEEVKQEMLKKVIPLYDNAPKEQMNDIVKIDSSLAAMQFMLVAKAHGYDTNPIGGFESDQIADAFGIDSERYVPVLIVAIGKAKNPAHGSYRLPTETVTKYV
Outline: (§1)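 This was a coupled regeneration reaction: 100 µM substrate in Tris/Cl pH 7.5 with 5–15% DMSO, plus 100 µM NADH, 10 µM NAD+, 0.1 mg/mL BSA, 200 µM sodium formate, 30 µg/mL Ssap-NtrB and 30 µg/mL Candida methylica FDH, at 25 °C. Aliquots were taken over time, quenched 1:1 with cold acetonitrile and analysed by C18 HPLC using program II (20→80→20% ACN). Peak areas were read at 254 and 340 nm.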

Putative nitroreductase [2] = biological target: T1, Putative nitroreductase; assay: Prodrug conversion assessed Staphylococcus saprophyticus nitroreductase expressed in Escherichia coli-mediated PP (4-(hydroxyamino)phenyl)(piperidin-1-yl)methanone metabolite formation by measuring retention time of metabolite at 100 uM incubated for 15 mins by HPLC analysis; format: ADME; conditions: 0.25 h
Outline: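 Recombinant Ssap-NtrB, Ni-column purified, was used at 2.5 µg/mL. Substrate at 100 µM was reacted with 200 µM NADH in 25 mM Tris/Cl pH 7.5 with 10% DMSO at 25 °C for 15 min. The reaction was stopped 1:1 with cold acetonitrile and run on C18 RP-HPLC at 1 mL/min with a 20–80% ACN gradient. Peaks were detected at 254 and 340 nm.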

Putative nitroreductase [3] = biological target: T1, Putative nitroreductase; assay: Prodrug conversion assessed Staphylococcus saprophyticus nitroreductase expressed in Escherichia coli-mediated (4-aminophenyl)(piperidin-1-yl)methanone metabolite formation by measuring retention time in presence of FDH cofactor regeneration system at 100 uM by HPLC analysis; format: ADME; outline: as §1
Putative nitroreductase [4] = biological target: T1, Putative nitroreductase; assay: Prodrug conversion assessed as Staphylococcus saprophyticus nitroreductase mediated P4 metabolite formation in presence of FDH cofactor regeneration system at 100 uM by HPLC analysis; format: ADME; conditions: isolated protein; outline: as §1
[5] = biological target: T2, Staphylococcus saprophyticus nitroreductase (Staphylococcus saprophyticus subsp. saprophyticus (strain ATCC 15305 / DSM20229 / NCIMB 8711 / NCTC 7292 / S-41), UniProt Q4A0P1); assay: Substrate activity at Staphylococcus saprophyticus nitroreductase expressed in Escherichia coli assessed as half life […] at 150 uM by HPLC analysis (0 to 5 mins at 20 % ACN, 15 to 22 min at 80% ACN, 27-32 AT 20% ACN); format: ADME
T2 sequence (Q4A0P1 whole entry): T1 sequence (Q4A0P1 whole entry)

Putative nitroreductase [6] = biological target: T1, Putative nitroreductase; assay: Prodrug conversion assessed as Staphylococcus saprophyticus nitroreductase mediated P2 metabolite formation in presence of FDH cofactor regeneration system at 100 uM by HPLC analysis; format: ADME; conditions: isolated protein; outline: as §1
[7] = Cytotoxicity against human Hep3B cells assessed as cell viability at 9 to 150 uM measured after 48 hrs by MTT assay relative to control; format: cell-based, Hep 3B2; conditions: read-out: Activity
Outline: (§2)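 Hep3B and HUVEC cells were grown in high-glucose medium with 10% heat-inactivated FBS and 2 mM glutamine at 37 °C in 5% CO2. Cells were seeded at 5x10^4 per well and left 24 h to attach. They were then exposed for 48 h to 150, 75, 39, 19 and 9 µM, with 1% DMSO as vehicle control. Viability was read by MTT at 550 nm as (OD sample/OD control)×100.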

Putative nitroreductase [8] = biological target: T1, Putative nitroreductase; assay: Substrate activity at Staphylococcus saprophyticus nitroreductase expressed in Escherichia coli assessed as retention time […] at 150 uM by HPLC analysis (0 to 5 mins at 20 % ACN, 15 to 22 min at 80% ACN, 27-32 AT 20% ACN); format: ADME
Putative nitroreductase [9] = biological target: T1, Putative nitroreductase; assay: Prodrug conversion assessed as Staphylococcus saprophyticus nitroreductase mediated P1 metabolite formation in presence of FDH cofactor regeneration system at 100 uM by HPLC analysis; format: ADME; conditions: isolated protein; outline: as §1
Putative nitroreductase [10] = biological target: T1, Putative nitroreductase; assay: Prodrug conversion assessed as Staphylococcus saprophyticus nitroreductase mediated P3 metabolite formation in presence of FDH cofactor regeneration system at 100 uM by HPLC analysis; format: ADME; conditions: isolated protein; outline: as §1
[11] = Cytotoxicity against human PC3 cells assessed as cell viability at 9 to 150 uM measured after 48 hrs by MTT assay relative to control; format: cell-based, PC-3; conditions: read-out: Activity
Outline: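 They were treated for 48 h at 9, 18, 39, 78 and 150 µM, with 1% DMSO as vehicle control. Viability was read by MTT at 550 nm.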

[12] = biological target: T2, Staphylococcus saprophyticus nitroreductase; assay: Substrate activity at Staphylococcus saprophyticus nitroreductase expressed in Escherichia coli assessed as half life in the presence of NADPH at 150 uM by HPLC analysis (0 to 5 mins at 20% ACN, 25 to 35 min at 80% ACN, 40 to 45 min at 20% ACN); format: ADME
Putative nitroreductase [13] = biological target: T1, Putative nitroreductase; assay: Substrate activity at Staphylococcus saprophyticus nitroreductase expressed in Escherichia coli assessed as retention time in the presence of NADPH at 150 uM by HPLC analysis (0 to 5 mins at 20% ACN, 25 to 35 min at 80% ACN, 40 to 45 min at 20% ACN); format: ADME
[14] = Cytotoxicity against human HUVEC cells assessed as cell viability at 9 to 150 uM measured after 48 hrs by MTT assay relative to control; format: cell-based; conditions: read-out: Activity; outline: as §2
Putative nitroreductase [15] = biological target: T1, Putative nitroreductase; assay: Prodrug conversion assessed as Staphylococcus saprophyticus nitroreductase mediated P5 metabolite formation in presence of FDH cofactor regeneration system at 100 uM by HPLC analysis; format: ADME; conditions: isolated protein; outline: as §1
[16] = biological target: T3, Oxygen-insensitive NAD(P)H nitroreductase (Escherichia coli K-12, UniProt P38489); assay: Substrate activity at Escherichia coli nitroreductase nfsB assessed as ratio of Kcat/Km up to 80 mM using NADH as cofactor relative to CB1954/NfsB; format: ADME
T3 sequence (P38489 whole entry): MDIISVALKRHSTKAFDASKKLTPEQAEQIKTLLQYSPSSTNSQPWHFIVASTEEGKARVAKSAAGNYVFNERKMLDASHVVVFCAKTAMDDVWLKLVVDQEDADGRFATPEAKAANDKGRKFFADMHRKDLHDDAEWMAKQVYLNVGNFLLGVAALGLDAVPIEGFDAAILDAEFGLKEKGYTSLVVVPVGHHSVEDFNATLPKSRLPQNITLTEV

PC-3 [17] = assay: Cytotoxicity in human PC3 cells assessed as reduction in cell viability at 180 nM measured after 48 hrs by SRB assay; format: cell-based; conditions: pc-3, 48 h, 0.18 µM
Outline: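 They were exposed for 48 h to prodrug alone at 180 nM final, without enzyme or NADH, with 25 mM Tris-HCl as vehicle control. Cells were fixed with 12.5% TCA for 1 h at 4 °C, stained with 0.4% SRB and read at 492 nm as % cell survival, in triplicate.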

Putative nitroreductase [18] = biological target: T1, Putative nitroreductase; assay: Substrate activity at Staphylococcus saprophyticus nitroreductase expressed in Escherichia coli assessed as retention time […] at 100 uM by HPLC analysis (0 to 5 mins at 20 % ACN, 15 to 22 min at 80% ACN, 27-32 AT 20% ACN); format: ADME
PC-3 [19] = assay: Cytotoxicity against human PC3 cells assessed as reduction in cell viability measured after 48 hrs in presence of Staphylococcus saprophyticus nitroreductase and NADH by SRB assay; format: cell-based; conditions: PC-3, 48 h
Outline: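 Prodrug at 180, 18 or 1.8 nM was premixed with Ssap-NtrB (31 µg/mL final) and NADH (600 µM final; 900 µM for CB1954) in 25 mM Tris-HCl pH 7.5, then added for 48 h under aerobic conditions. Cells were fixed with 12.5% TCA, stained with SRB and read at 492 nm, in triplicate.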

[20] = Solubility of the compound in 15% DMSO; format: physicochemical
[21] = biological target: T2, Staphylococcus saprophyticus nitroreductase; assay: Substrate activity at Staphylococcus saprophyticus nitroreductase expressed in Escherichia coli assessed as half life […] at 100 uM by HPLC analysis (0 to 5 mins at 20 % ACN, 15 to 22 min at 80% ACN, 27-32 AT 20% ACN); format: ADME
Putative nitroreductase [22] = biological target: T1, Putative nitroreductase; assay: Substrate activity at Staphylococcus saprophyticus nitroreductase expressed in Escherichia coli assessed as retention time in the presence of NADPH at 111 uM by HPLC analysis (0 to 5 mins at 20% ACN, 25 to 35 min at 80% ACN, 40 to 45 min at 20% ACN); format: ADME
Putative nitroreductase [23] = biological target: T1, Putative nitroreductase; assay: Substrate activity at Staphylococcus saprophyticus nitroreductase expressed in Escherichia coli assessed as retention time […] at 111 uM by HPLC analysis (0 to 5 mins at 20 % ACN, 15 to 22 min at 80% ACN, 27-32 AT 20% ACN); format: ADME
Hep 3B2 = assay: Cytotoxicity against human Hep3B cells assessed as reduction in cell viability measured after 48 hrs by MTT assay; format: cell-based; outline: as §2
[24] = biological target: T2, Staphylococcus saprophyticus nitroreductase; assay: Substrate activity at Staphylococcus saprophyticus nitroreductase expressed in Escherichia coli assessed as half life in the presence of NADPH at 111 uM by HPLC analysis (0 to 5 mins at 20% ACN, 25 to 35 min at 80% ACN, 40 to 45 min at 20% ACN); format: ADME

Compound: O=C(c1ccc(NO)cc1)N1CCCCC1
- Retention_time (Putative nitroreductase [1]): 14 min
- Retention_time (Putative nitroreductase [2]): 15.99 min
- Retention_time (Putative nitroreductase [3]): 22.3 min

Compound: CCN(C(C)=O)c1cc([N+](=O)[O-])cc([N+](=O)[O-])c1
- Drug metabolism (Putative nitroreductase [4]): Metabolite_Detected
- half-life [5]: < 1.2 min
- Drug metabolism (Putative nitroreductase [6]): Metabolite_Detected
- viability at 48 h, up to 150 µM [7]: 51 to 80%
- Retention_time (Putative nitroreductase [8]): 14.55 min
- Drug metabolism (Putative nitroreductase [9]): Metabolite_Detected
- Drug metabolism (Putative nitroreductase [10]): Metabolite_Detected
- viability at 48 h, up to 150 µM [11]: > 80%
- half-life [12]: < 1.2 min
- Retention_time (Putative nitroreductase [13]): 16.85 min
- viability at 48 h, up to 150 µM [14]: > 80%
- Drug metabolism (Putative nitroreductase [15]): Metabolite_Detected

Compound: CS(=O)(=O)OCCN(CCBr)c1c(C(=O)NCCO)cc([N+](=O)[O-])cc1[N+](=O)[O-]
- fold change (FC) [16]: 2.32

Compound: O=C(c1ccc([N+](=O)[O-])cc1)N1CCOCC1
- viability at 48 h, up to 150 µM [7]: > 80%
- Activity (PC-3 [17]): Non-Toxic
- Retention_time (Putative nitroreductase [18]): 15.17 min
- viability at 48 h, up to 150 µM [11]: > 80%
- IC50 (PC-3 [19]): 0.00181 µM
- viability at 48 h, up to 150 µM [14]: > 80%
- Retention time (Putative nitroreductase [2]): 16 min
- solubility [20]: Soluble
- half-life [21]: < 15 min

Compound: CCCCN(CCCC)c1c([N+](=O)[O-])cc(C(=O)Nc2ccc(Cl)cc2)cc1[N+](=O)[O-]
- Retention_time (Putative nitroreductase [22]): 34.2 min
- Retention_time (Putative nitroreductase [23]): 20.12 min
- viability at 48 h, up to 150 µM [7]: < 50%
- IC50 (Hep 3B2): 11.6 µM
- viability at 48 h, up to 150 µM [11]: < 50%
- viability at 48 h, up to 150 µM [14]: < 50%
- half-life [24]: < 144 min
